Screens: PubChem, Johns Hopkins Ion Channel Center
KCNK3 block = human KCNK3 channel inhibitors, primary screen, CHO cells, FluxOR thallium flux, B-score; Potassium channel subfamily K member 3 (Homo sapiens), O14649; FluxOR fluorescence; hits give low values; B-score at 10 µM; 340,000 compounds, 0.84% hits; AID 602410, 2012;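 active = B-score under library mean minus 4 SD, starting fluorescence ratio at most library mean plus 5 SD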;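 note: more negative B-score means stronger inhibition of thallium flux through KCNK3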
KCNQ1 pot = potentiators or activators of KCNQ1 channel, primary screen, cell-based, thallium flux, high-throughput; AID 2648, 2010; 310,000 compounds, 0.35% hits; CHO-K1 KCNQ1, thallium flux FluxOR fluorescence; hits give high values; Potassium voltage-gated channel subfamily KQT member 1 (Homo sapiens), P51787; B-score at 10 µM;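 active = fluorescence ratio B-score, a plate-corrected score, at least three library SD, with initial intensity B-score within 5 SD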
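Assay system: CHO-K1 cells stably expressing KCNQ1. Medium: assay buffer for compound exposure, DMSO matched across wells. Timing: 37 °C overnight plating, 90-min dark dye load, 20-min compound pretreatment. Signal: kinetic FluxOR fluorescence, 10 s baseline plus 110 s post-stimulus.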
KCNQ1 block = inhibitors of human KCNQ1 channel, primary screen, cell-based, thallium flux, high-throughput; Potassium voltage-gated channel subfamily KQT member 1 (Homo sapiens), P51787; CHO-K1 KCNQ1, FluxOR thallium flux fluorescence; hits give high values; B-score at 10 µM; 310,000 compounds, 1.3% hits;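 active = compounds whose thallium flux B-score, printed positive for inhibition, exceeds three library SD while starting fluorescence stays within three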;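 note: channel opened by potassium depolarization with thallium stimulus after 20 min compound exposure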
KCNK9 inh = KCNK9 potassium channel inhibitors, primary screen, HEK293 cells, thallium flux | Potassium channel subfamily K member 9 (Homo sapiens), Q9NPC2 | FluxOR thallium flux fluorescence; hits give low values | B-score at 10 µM | 310,000 compounds, 1.2% hits;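 active = ratio B-score over 3 SD below the library mean, with starting fluorescence within 5 SD of its mean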;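 note: negative B-score means less thallium flux so channel inhibition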
Target sequence (Q9NPC2 whole entry, looked up): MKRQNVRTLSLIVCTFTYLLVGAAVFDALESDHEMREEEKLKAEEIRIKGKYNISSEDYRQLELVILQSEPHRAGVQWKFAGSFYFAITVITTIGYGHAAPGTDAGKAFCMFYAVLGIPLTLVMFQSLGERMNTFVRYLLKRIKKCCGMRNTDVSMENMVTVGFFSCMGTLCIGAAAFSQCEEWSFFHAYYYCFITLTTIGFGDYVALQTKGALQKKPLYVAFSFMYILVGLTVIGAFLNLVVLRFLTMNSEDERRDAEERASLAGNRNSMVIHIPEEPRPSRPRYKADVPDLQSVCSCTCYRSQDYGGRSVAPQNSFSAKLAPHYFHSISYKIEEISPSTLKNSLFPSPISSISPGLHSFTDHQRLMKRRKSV
hERG rescue = hERG rescue from dofetilide block, primary screen, cell-based, CHO-hERG, FluxOR thallium flux, dofetilide IC70 | Voltage-gated inwardly rectifying potassium channel KCNH2 (Homo sapiens), Q12809 | dofetilide IC70 present | activation (rescue from dofetilide block), less the hit threshold, % at 10 µM | 310,000 compounds, 0.51% hits | AID 1511, 2009;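 active = activation above the mean of controls blocked by dofetilide plus 5 SD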;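 note: thallium influx through hERG after potassium depolarization seen as dye fluorescence rise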
Kir21 block = inhibitors of mouse Kir2.1 inward-rectifier potassium channel; HEK293-Kir2.1, FluxOR thallium flux fluorescence; hits give low values; B-score at 10 µM; 310,000 compounds, 0.85% hits;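 active = fluorescence ratio B-score at or below minus 3 SD of library scores, with starting-brightness B-score within 2 SD, cut at about -4.2 in these data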;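 note: channel flux triggered by added potassium and thallium sulfate stimulus; B-score of peak minus minimum fluorescence over baseline after thallium stimulus; more negative B-score means stronger Kir2.1 block with less thallium influx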
The depositor's hits bear a star; i = inactive; · = no result shown. Sampled rows, rich in hits. Any-hit rate of the full collection: about 3.8%.

SMILES | KCNK3 block | KCNQ1 pot | KCNQ1 block | KCNK9 inh | hERG rescue | Kir21 block
Cc1csc(NC(=O)c2ccc(Cn3nc(C)c(Br)c3C)o2)n1 | i | i | i | i | -23 | -0.06
COc1ccc2nc(SCC(=O)Nc3ccc4[nH]c(=O)[nH]c4c3)[nH]c2c1 | i | · | · | · | · | ·
Cn1nnnc1SCC(=O)N1c2ccccc2Sc2ccccc21 | i | i | i | i | -3 | -1.3
CC(=Nc1ccccc1)c1sc2ccccc2c1O | i | i | i | i | -13 | -0.78
N#Cc1ccc(-c2ccc(OCC(=O)Nc3cccnc3)cc2)cc1 | i | i | i | i | -2 | 1.2
CC(C)(C)c1ccccc1OCCOCCSc1ncccn1 | i | i | i | -7.5* | -10 | 0.24
COc1cc(C2Nc3cc(C)c(C)cc3NC3=C2C(=O)CC(C)(C)C3)ccc1OC(C)=O (stereo not drawn) | i | i | i | i | -5 | -0.05
O=C(CCN(NC(=O)c1ccccc1)C1=NS(=O)(=O)c2ccccc21)NC1CCCCC1 | i | i | i | i | -5 | -1.4
O=C(CN1CCN(c2ccccc2)CC1)N1N=CCC1c1ccccc1 (stereo not drawn) | i | i | i | i | -9 | 2.6
C=CCn1c2ccccc2c2nnc(SCN3C(=O)c4ccccc4C3=O)nc21 | i | i | 6* | i | -9 | 0.01
Cc1cc(C)cc(CC2CC(=O)N(c3ccc([N+](=O)[O-])cc3)C2=O)c1 (stereo not drawn) | i | i | i | i | -8 | -0.8
Cc1nc2sccn2c1-c1nc(-c2cc3ccccc3o2)cs1 | i | i | i | -7.1* | -9 | 0
O=C(NC(=S)Nc1ccccc1)c1cccs1 | i | 11* | i | i | 10* | -0.02
Cc1ccc(NC(=O)CSc2nnc(-c3ccncc3)o2)cc1C | i | i | i | i | -1 | -0.67
O=C(Nc1cccc(N=Cc2cc(Cl)cc(Br)c2O)c1)c1ccco1 | i | 17* | i | i | 4 | 0.05
Cc1cc[n+](CC(=O)Nc2cc(C(F)(F)F)ccc2Cl)cc1 | i | i | i | i | 4.9* | -0.31
Cc1nn(CC(=O)Nc2sc3c(c2C#N)CCC(C(C)(C)C)C3)c(C)c1[N+](=O)[O-] (stereo not drawn) | i | i | 8* | i | -12 | 1.2
Cc1ncc(S(=O)(=O)c2ccc(Cl)cc2)c(-c2ccccc2)n1 | i | i | i | i | -7 | -4.8*
NC(=O)CN(N=Nc1cccc([N+](=O)[O-])c1)c1cccc([N+](=O)[O-])c1 | i | i | i | i | -7 | -1.4
Clc1ccc(Cc2ccccc2)nn1 | i | i | i | i | 5.3* | 0.17
CC(NC(=O)Nc1ccc([N+](=O)[O-])cc1)C(c1ccccc1)N1CCOCC1 (stereo not drawn) | i | i | i | i | -12 | -0.05
O=C(Nc1ncc([N+](=O)[O-])s1)c1ccc2c(c1)OCO2 | i | i | i | i | -6 | 0.54
Cc1ccc(C(C#N)c2ccc3c(C(F)(F)F)cc(C(F)(F)F)nc3n2)cc1 (stereo not drawn) | i | 43* | i | i | 10* | 0.57
Cc1ccc(NS(=O)(=O)c2ccccc2Cl)c2c1CC(C)(C)O2 | i | i | i | i | -13 | -4.4*
Cc1cccc(N2CCN(C(=O)c3ccc4nccnc4c3)CC2C)c1 (stereo not drawn) | -9.5* | · | · | · | · | ·
SMILES | KCNK3 block | KCNQ1 pot | KCNQ1 block | KCNK9 inh | hERG rescue | Kir21 block
Cc1oc2c(CN3CCCCC3C)c(O)ccc2c(=O)c1-c1ccc(Br)cc1 (stereo not drawn) | i | i | i | i | -3 | 0.92
COc1ccc(S(=O)(=O)Oc2ccccc2C(=S)N2CCOCC2)cc1 | i | i | i | i | -5 | -0.61
C/C(=N\NC(=S)NCCc1ccccc1)c1ccc(C#N)cc1 | i | i | i | i | -7 | -0.06
O=C1C2CC=CCC2C(=O)N1c1ccc(Cc2ccncc2)cc1 (stereo not drawn) | i | i | i | i | 5.0* | 0
CCN(Cc1ccccc1)C(c1ccccn1)c1nnnn1C(C)(C)CC (stereo not drawn) | i | i | i | -8* | -5 | -2.2
COc1ccc2o/c(=N/NC(=S)Nc3ccccc3)c(C(N)=O)cc2c1 | · | i | i | i | -13 | -0.06
COc1ccc(CN(C)CC2CCCN(CCc3ccccc3C)C2)cc1O (stereo not drawn) | i | i | i | i | -3 | -8.8*
OCC[C@@H]1NCc2cc(CO)cc(-c3ccccc3)c21 | -9.9* | · | · | · | · | ·
c1ccc(Nc2ncnc3c2oc2ccccc23)cc1 | i | i | i | i | -6 | -0.38
CCn1c(SCc2ccc(Cl)cc2)nnc1-c1ccccc1 | i | i | i | i | -10 | -5.3*
O=C(CSc1ncnc2c1nnn2Cc1ccccc1)NC1CCCCC1 | i | i | i | i | -10 | -0.29
COc1ccc(-c2cccc(C(=O)Nc3ccccc3C)c2)cc1 | i | i | i | i | -7 | -0.59
CCCN(CC(=O)Nc1ccccc1C)C(=O)c1ccc(C2SCCS2)cc1 | i | i | i | i | -5 | -1.4
CC1CCC(C(C)C)C2=C1C(C#N)(C#N)C(C#N)(C#N)C(c1ccccc1)N2 (stereo not drawn) | i | i | 7* | i | -18 | -1.9
COc1ccccc1-c1nnc(Sc2nc([N+](=O)[O-])nn2C)o1 | i | i | i | i | -9 | -0.75
CN(CCOCCOc1ccc(Cl)cc1Br)Cc1ccccc1 | i | i | i | i | -14 | -7.3*
CC(Oc1ccc(Br)cc1Br)C(=O)Nc1cccnc1 (stereo not drawn) | i | i | i | i | 12* | 1
COC(=O)c1cc(C(=O)OCC(=O)Nc2ccc(N3CCOCC3)cc2)cc([N+](=O)[O-])c1 | i | · | · | · | · | ·
NC(CCCCc1ccccc1)c1cccc2ccccc12 (stereo not drawn) | · | i | i | i | -19 | -11*
Cc1cc2nc(-c3ccc(SCc4ccccc4C#N)nc3)[nH]c2cc1C | i | i | 7* | i | -1 | -0.95
Cc1ccc(S(=O)(=O)Nc2ccc3c(c2)C(=O)NC3=O)cc1[N+](=O)[O-] | i | i | i | i | -7 | -0.02
